MEKK2 WT-MEK5: raises or lowers MEK5 binding to wildtype human MEKK2 PB1 domain | Q9Y2U5 | bead flow cytometry, Alexa488-MEK5 binding to MEKK2 WT; actives lie on both sides | binding response (% of control), % at 10 µM | 1.1% of 290,000 active | AID 1531; in the data active = binding response below about 67% or above about 130%
PREPL inhibitor: inhibitors of human prolyl oligopeptidase-like enzyme PREPL; inhibition, % at 5.96 µM; Q4J6C6; AID 2751; 0.68% of 320,000 active; recombinant PREPL, fluorescence polarization activity-based probe; in the data active = inhibition above about 43%
Target sequence (Q4J6C6 whole entry, looked up): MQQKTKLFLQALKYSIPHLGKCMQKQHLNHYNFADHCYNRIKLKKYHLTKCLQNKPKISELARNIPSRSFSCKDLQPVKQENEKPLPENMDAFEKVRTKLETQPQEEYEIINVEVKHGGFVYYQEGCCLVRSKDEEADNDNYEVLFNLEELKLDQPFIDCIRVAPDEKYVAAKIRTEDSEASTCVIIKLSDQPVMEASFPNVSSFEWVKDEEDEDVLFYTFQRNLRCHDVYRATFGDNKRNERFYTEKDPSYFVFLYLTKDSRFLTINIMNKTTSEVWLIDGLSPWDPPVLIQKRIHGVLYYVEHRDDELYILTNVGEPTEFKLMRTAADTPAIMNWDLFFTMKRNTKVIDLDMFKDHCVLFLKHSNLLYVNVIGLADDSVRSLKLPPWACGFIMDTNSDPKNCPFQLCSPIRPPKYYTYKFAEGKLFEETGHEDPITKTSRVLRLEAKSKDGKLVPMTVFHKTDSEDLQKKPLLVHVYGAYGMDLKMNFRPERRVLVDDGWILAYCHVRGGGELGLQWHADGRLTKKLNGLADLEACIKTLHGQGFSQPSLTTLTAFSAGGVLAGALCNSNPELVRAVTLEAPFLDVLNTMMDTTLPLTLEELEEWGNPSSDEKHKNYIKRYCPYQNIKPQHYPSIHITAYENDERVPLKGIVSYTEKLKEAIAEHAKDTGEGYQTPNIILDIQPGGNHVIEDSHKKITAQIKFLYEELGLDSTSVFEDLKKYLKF
Apaf1 inhib: blocks human Apaf-1 apoptosome activity; 0.71% of 330,000 active; inhibition, % at 20 µM; reconstituted apoptosome caspase-3 activity, DEVD-Rh110 fluorescence; AID 489030; O14727; active = inhibition of at least 40% at 20 µM
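Material: reconstituted apoptosome with Apaf-1, cytochrome c, caspase-9, procaspase-3, dATP; medium: pH 7.5 Hepes buffer with CHAPS, BSA, DTT; also added: cytochrome c and DEVD-Rh110 substrate; timing: 30 min plus 50 min, RT; signal: Rh110 fluorescence intensity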
MEKK3 PB1 HTS: MEKK3-MEK5 PB1 interaction, increase or decrease; Q99759; bead-based flow cytometry, Alexa488-MEK5 binding to MEKK3; actives lie on both sides; 0 = blocked by unlabeled MEK5, 100 = vehicle; binding response (% of control), % at 10 µM; 1.4% of 290,000 active; AID 1529;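 active = binding response more than 3 SD above or below the average of its plate-row segment, actives on both sides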;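 note: Alexa488 bead fluorescence after subtracting the streptavidin-only scavenger bead signal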
MEKK2mut PB1 HTS: signal of MEK5 binding to mutant human MEKK2 PB1 domain | 0.35% of 290,000 active | AID 1530 | bead flow cytometry, Alexa488-MEK5 binding to MEKK2 mutant | percent response, % at 10 µM; in the data active = percent response above about 24%, passing the limit was not always enough
UBC13 polyUb: blocks human UBC13 polyubiquitin chain formation; P61088; TR-FRET; inhibition, % at 20 µM; 0.47% of 330,000 active; AID 485273; in the data active = inhibition above about 45%, passing the limit was not always enough
MEKK2wt confirm: raises or lowers MEK5 binding to wildtype human MEKK2, retest. shares compounds with MEKK3 PB1 HTS. bead flow cytometry, Alexa488-MEK5 binding to MEKK2 WT; actives lie on both sides. binding response (% of control), % at 10 µM. 2.4% of 5,900 active. AID 1892; in the data active = binding response below about 16% or above about 210%; inactive = in between
MEKK2mut confirm: signal of MEK5 binding to mutant human MEKK2, retest | shares compounds with MEKK3 PB1 HTS | bead flow cytometry, Alexa488-MEK5 binding to MEKK2 mutant | percent response, % at 10 µM | 2% of 5,900 active | AID 1893; in the data active = percent response mostly above about 71%, no sharp cut-off; inactive = mostly below about 38%;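 note: higher means compound restores mutant binding toward wildtype level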
MEKK3-MEK5 inh: confirmation of inhibitors of MEK5 binding to human MEKK3 | shares compounds with MEKK3 PB1 HTS | bead flow cytometry, Alexa488-MEK5 binding to MEKK3; hits give low values | binding response (% of control), % at 10 µM | 1.8% of 5,900 active | AID 1894;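 active = binding response below 72% of control, or above a set upper limit, though filed actives all read lower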;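 note: lower values mean stronger disruption of MEK5 binding to MEKK3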
Large screens that a line does not name were inactive (follow-up assays come after a bar, where shown); ! = repeats disagree; [ ] = another dose, or the depositor's remark. In the library only some 3.1% were active in any assay of this set; here they are far more common.

COc1ccc(CNCCc2c(C)[nH]c3ccc(OC(F)(F)F)cc23)c(OC)c1	MEKK2 WT-MEK5 139 | MEKK2wt confirm inactive | MEKK2mut confirm inactive | MEKK3-MEK5 inh inactive
OCCCCO	none (no result: MEKK2 WT-MEK5, MEKK3 PB1 HTS, MEKK2mut PB1 HTS)
Cc1ccc(NC(=O)[C@@H](NC(=O)N2C[C@H]3C[C@@H](C2)c2cccc(=O)n2C3)C(C)C)cc1	none
CCOc1ccc(N2C(=O)/C(=C/c3ccco3)C(=O)NC2=S)cc1	none
C#CC[N+]1(C)[C@@H]2CC(OC(=O)C(CO)c3ccccc3)C[C@H]1C(O)C2 (some centres undefined)	none
O=c1[nH]c(=O)n(-c2cccc3ccccc23)c(O)c1/C=N/N1CCCCC1c1cccnc1 (centres undefined)	MEKK3 PB1 HTS 134 | MEKK2wt confirm inactive | MEKK2mut confirm inactive | MEKK3-MEK5 inh inactive
CC(=O)N1N=C2C3CCN(CC3)C2C1c1ccccc1 (centres undefined)	MEKK2 WT-MEK5 -2.0[inhibitor], MEKK3 PB1 HTS 1.0[inhibitor] | MEKK2wt confirm inactive | MEKK2mut confirm inactive | MEKK3-MEK5 inh inactive
O=C1N[C@H](Cc2ccccc2)C(=O)N2[C@@H]3[C@H](C[C@@H]12)c1ccccc1N3OOSc1ccccc1	none
CO[C@@H]1C=CC23c4cc5c(cc4CO[C@]2(O)CN(C)[C@H]3C1)OCO5 (some centres undefined)	none (no result: MEKK2 WT-MEK5, MEKK3 PB1 HTS, MEKK2mut PB1 HTS)
CC/C(=N\Nc1ccccc1)c1c(O)[nH]c(=O)[nH]c1=O	none
NNC(=O)CN1C(=O)CN=C(c2ccccc2)c2cc(Br)ccc21	none
CC/C(=N\Nc1cccc2ccccc12)c1c(O)[nH]c(=O)[nH]c1=O	MEKK2 WT-MEK5 36[inhibitor] | MEKK2wt confirm inactive | MEKK2mut confirm inactive | MEKK3-MEK5 inh inactive
COc1cccc(NP(=O)(Oc2ccccc2Cl)Oc2ccccc2Cl)c1	MEKK3 PB1 HTS 137 | MEKK2wt confirm inactive | MEKK2mut confirm inactive | MEKK3-MEK5 inh inactive
c1ccc(CC(NCc2ccco2)c2ccccc2)cc1 (centres undefined)	MEKK3 PB1 HTS 129 | MEKK2wt confirm inactive | MEKK2mut confirm inactive | MEKK3-MEK5 inh inactive
CCC(N)Cc1c[nH]c2ccccc12 (centres undefined)	MEKK3 PB1 HTS 64[inhibitor] (no result: PREPL inhibitor) | MEKK2wt confirm inactive | MEKK2mut confirm inactive | MEKK3-MEK5 inh inactive
Cc1ccc(CN2C3CCCC2CC(NC(=S)NCc2ccccc2)C3)cc1 (centres undefined)	MEKK2 WT-MEK5 195, MEKK2mut PB1 HTS 62 | MEKK2wt confirm inactive | MEKK2mut confirm inactive | MEKK3-MEK5 inh inactive
COC(=O)C1=C(c2ccc(-c3ccccc3)c(F)c2)C[C@@H]2CC[C@H]1N2C(=O)NCc1ccco1	none (no result: MEKK2 WT-MEK5, MEKK3 PB1 HTS, MEKK2mut PB1 HTS)
N#CC(C#N)=C(N)c1cccnc1	MEKK3 PB1 HTS 46[inhibitor] | MEKK2wt confirm inactive | MEKK2mut confirm inactive | MEKK3-MEK5 inh inactive
COc1ccc(CC(C)Nc2cccc(F)c2)cc1 (centres undefined)	none
CN[C@H]1C[C@H]2O[C@@](C)([C@H]1OC)n1c3ccccc3c3c4c(c5c6ccccc6n2c5c31)C(=O)NC4	PREPL inhibitor 76, Apaf1 inhib 51 (no result: MEKK2 WT-MEK5, MEKK3 PB1 HTS, MEKK2mut PB1 HTS)
CC(C)(C)n1cc(C(=O)c2ccc3ccccc3c2O)cn1	MEKK3 PB1 HTS 129 | MEKK2wt confirm inactive | MEKK2mut confirm inactive | MEKK3-MEK5 inh inactive
CC(=O)O[C@H]1CCC2C3CCC4=CC(=O)CCC4=C3C=C[C@@]21C (some centres undefined)	none
C[C@@H]1NCCc2cc(O)c(O)cc21	none (no result: MEKK2 WT-MEK5, MEKK3 PB1 HTS, MEKK2mut PB1 HTS)
COC(=O)C1=C(c2ccc(F)cc2F)C[C@@H]2CC[C@H]1N2C(=O)NCCOc1ccccc1	none (no result: MEKK2 WT-MEK5, MEKK3 PB1 HTS, MEKK2mut PB1 HTS)
CC(NCc1cccc(Cl)c1Cl)C(O)c1ccccc1 (centres undefined)	MEKK2 WT-MEK5 43[inhibitor] | MEKK2wt confirm inactive | MEKK2mut confirm inactive | MEKK3-MEK5 inh inactive
Cc1cc(C=C2C(=O)N(C)C(=S)N(C)C2=O)c(C)n1C1CCCC1	MEKK2 WT-MEK5 55[inhibitor] | MEKK2wt confirm inactive | MEKK2mut confirm inactive | MEKK3-MEK5 inh inactive
Nc1c(C(=O)NCCN2CCOCC2)c2nc3ccccc3nc2n1Cc1ccccc1	Apaf1 inhib 82
CNC(=S)NC1CC2CCCC(C1)N2CC(C)C (centres undefined)	none
O=C1NC(=O)C(=Cc2coc3ccccc3c2=O)C(=O)N1	MEKK2 WT-MEK5 282, MEKK2mut PB1 HTS 184 | MEKK2wt confirm inactive | MEKK2mut confirm inactive | MEKK3-MEK5 inh inactive
CN1c2ccc([N+](=O)[O-])cc2CC2(C(=O)NC(=O)NC2=O)C1c1ccccc1 (centres undefined)	MEKK3 PB1 HTS 134 | MEKK2wt confirm inactive | MEKK2mut confirm inactive | MEKK3-MEK5 inh inactive
COC(=O)C1=CO[C@@H](C)[C@@H]2CN3CC[C@@]4(C(=O)Nc5ccccc54)[C@@H]3C[C@H]12	none
CC1=NN(c2ccccc2)C(=O)C1/C=C1/C(=O)NC(=O)N(c2cccc(C)c2)C1=O (centres undefined)	none (no result: PREPL inhibitor, Apaf1 inhib, UBC13 polyUb)
COc1cc(N2CCOCC2)ccc1/C=C1\C(=O)NC(=O)N(C2CCCCC2)C1=O	MEKK3 PB1 HTS 130 | MEKK2wt confirm inactive | MEKK2mut confirm inactive | MEKK3-MEK5 inh inactive
CCCCn1c(NS(=O)(=O)c2ccccc2)c(C(=O)OCC)c2nc3ccccc3nc21	none (no result: Apaf1 inhib, UBC13 polyUb)
Oc1ccc2c3c1OC1C(O)CC[C@@]4(O)[C@@H](C2)N(CC2CCC2)CC[C@]314 (some centres undefined)	MEKK2 WT-MEK5 53![inhibitor] | MEKK2wt confirm inactive | MEKK2mut confirm inactive | MEKK3-MEK5 inh inactive
C=CCN1C(=O)/C(=C/c2cc(C)n(-c3ccccn3)c2C)C(=O)NC1=S	MEKK2 WT-MEK5 61[inhibitor] | MEKK2wt confirm inactive | MEKK2mut confirm inactive | MEKK3-MEK5 inh inactive
Cc1cccc(N2C(=O)NC(=O)/C(=C\c3ccc4c(c3)CCCN4Cc3ccccc3)C2=O)c1	MEKK2 WT-MEK5 146, MEKK3 PB1 HTS 139, MEKK2mut PB1 HTS 159 | MEKK2wt confirm inactive | MEKK2mut confirm inactive | MEKK3-MEK5 inh inactive
CC(C)COc1ccc(C2(C#N)CC[N+](C)(C)CC2)cc1	MEKK3 PB1 HTS 80[inhibitor] | MEKK2wt confirm inactive | MEKK2mut confirm inactive | MEKK3-MEK5 inh inactive
Cc1cc2c(C(C)C)c(O)c(O)c(C=O)c2c(O)c1-c1c(C)cc2c(C(C)C)c(O)c(O)c(C=O)c2c1O	MEKK2 WT-MEK5 58[inhibitor], MEKK3 PB1 HTS 42![inhibitor] (no result: PREPL inhibitor, Apaf1 inhib, UBC13 polyUb)
COc1ccc(C2(C#N)CCN(C)CC2)cc1	none
C/C=C/CC#N	none (no result: MEKK2 WT-MEK5, MEKK3 PB1 HTS, MEKK2mut PB1 HTS)
Cc1cc(/C=C2\C(=O)NC(=S)N(C)C2=O)c(C)n1C1CCCCC1	none
CCC1C(c2ccccc2)NC(c2ccccc2)CC1(O)c1ccc(F)cc1 (centres undefined)	MEKK2 WT-MEK5 152 | MEKK2wt confirm inactive | MEKK2mut confirm inactive | MEKK3-MEK5 inh inactive
